Experimental data reported in ChEMBL document CHEMBL4261570, “Design, Synthesis and Preliminary Antimicrobial Evaluation of N-Alkyl Chain Tethered C-5 Functionalized Bis-Isatins” (Medchemcomm, 2017).
The source made the active and inactive calls. No cut-off for these calls is given here.

Assays:
Trichomonas vaginalis = assay: Antiparasitic activity against Trichomonas vaginalis assessed as parasite growth inhibition at 50 uM after 24 hrs by hemacytometer relative to control; format: functional; settings: read-out: GI
Method in brief: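 G3 strain cultured in TYM Diamond's medium in 15 mL tubes, with compound in DMSO. Controls were untreated and 0.1% DMSO. After 24 h, cells were counted by hemacytometer and normalized to the DMSO controls. Screening was at 50 μM. IC50 came from titrations of 5–40 μM with variable-slope regression, 4 independent trials on different days, and was then re-confirmed.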

Giardia intestinalis [1] = assay: Antiparasitic activity against Giardia lamblia WB trophozoites assessed as parasite growth inhibition at 50 uM after 48 hrs by ATP bioluminescence-based CellTiter-Glo luminescent cell viability assay relative to control; format: functional; settings: Giardia duodenalis; for inhibition of growth at 50 µM: read-out: GI
Method in brief: (§1)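 Trophozoites kept axenically in TYI-S-33 with penicillin and streptomycin. Each well held 5000 trophozoites and was incubated 48 h at 37 °C under anaerobic conditions in a GasPak pouch. Read-out was CellTiter-Glo ATP luminescence. Controls were 0.5% DMSO vehicle and 30 μM metronidazole. Primary screen at 50 μM in duplicate; hits were those above 50% inhibition. EC50 came from triplicate 8-point series (0.39–50 μM) and dose-response curves.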

Entamoeba histolytica = assay: Antiparasitic activity against Entamoeba histolytica HM-1:IMSS trophozoites assessed as parasite growth inhibition at 50 uM after 48 hrs by ATP bioluminescence-based CellTiter-Glo luminescent cell viability assay relative to control; format: functional; settings: for inhibition of growth at 50 µM: read-out: GI; method in brief: as §1
[2] = tested on: Lacticaseibacillus rhamnosus; assay: Toxicity in Lactobacillus rhamnosus ATCC 53103 at 100 uM measured after overnight incubation by disc diffusion method; format: organism-based, GG; settings: in vivo
Method in brief: (§2)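 Grown in Lactobacilli MRS at 37 °C under anaerobic conditions. Blank 6 mm discs were soaked 20 min at room temperature in a 100 μM working dilution in medium. Discs were placed on streaked agar alongside DMSO vehicle and antibiotic discs (levofloxacin, gentamicin), incubated overnight at 37 °C, and zones of inhibition measured in mm.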

[3] = tested on: Limosilactobacillus reuteri; assay: Toxicity in Lactobacillus reuteri ATCC 23272 at 100 uM measured after overnight incubation by disc diffusion method; format: organism-based; settings: in vivo; method in brief: as §2
[4] = tested on: Lactobacillus acidophilus; assay: Toxicity in Lactobacillus acidophilus ATCC 43560 at 100 uM measured after overnight incubation by disc diffusion method; format: organism-based; settings: in vivo; method in brief: as §2
Escherichia coli = assay: Toxicity in Escherichia coli K-12 MG1655 at 100 uM measured after overnight incubation by disc diffusion method; format: organism-based, K-12 substr. MG1655; settings: in vivo
Method in brief: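 Grown in Luria broth at 37 °C under aerobic conditions. Blank 6 mm discs were soaked 20 min at room temperature in a 100 μM working dilution in medium. Discs were placed on streaked agar alongside DMSO vehicle and antibiotic discs (levofloxacin, gentamicin), incubated overnight at 37 °C, and inhibition zones measured in mm.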

Aspergillus parasiticus [5] = assay: Antifungal activity against Aspergillus parasiticus NRRL5862 assessed as fungal growth at 500 uM after 24 hrs by microtiter plate liquid bioassay (reference value: 100%); format: functional
Method in brief: (§3)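 A. parasiticus grown at 35 °C on PDA. Liquid assay in RPMI 1640, 3 × 104 to 5 × 10^4 CFU per mL, triplicate wells, 35 °C. Compounds in DMSO (<2% in media). No-treatment wells carry matched DMSO. Wells scored visually 0–4 versus the no-treatment control: 0 clear, 1 25%, 2 50%, 3 75%, 4 no reduction. Scoring follows CLSI M38-A.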

Aspergillus parasiticus [6] = assay: Antifungal activity against Aspergillus parasiticus NRRL5862 assessed as fungal growth at 500 uM after 48 hrs by microtiter plate liquid bioassay (reference value: 100%); format: functional; method in brief: as §3
Saccharomyces cerevisiae [7] = assay: Antifungal activity against Saccharomyces cerevisiae BY4741 assessed as fungal growth at 500 uM after 24 hrs by microtiter plate liquid bioassay (reference value: 100%); format: functional
Saccharomyces cerevisiae [8] = assay: Antifungal activity against Saccharomyces cerevisiae BY4741 assessed as fungal growth at 500 uM after 48 hrs by microtiter plate liquid bioassay (reference value: 100%); format: functional
Naegleria fowleri = assay: Antiparasitic activity against Naegleria fowleri KUL trophozoites assessed as parasite growth inhibition after 48 hrs by ATP bioluminescence-based CellTiter-Glo luminescent cell viability assay; format: functional, organism-based
Method in brief: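 Strain KUL trophozoites cultured axenically in Nelson's medium with 10% FBS at 37 °C. Each well held 10 000 trophozoites, incubated under aerobic conditions without the anaerobe pouch. Read-out was CellTiter-Glo luminescence. Positive control was 50 μM amphotericin B. Hits were serially diluted in triplicate, 8 points from 0.39 to 50 μM, and EC50 was taken from dose-response curves.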

Giardia intestinalis [9] = assay: Antiparasitic activity against Giardia lamblia WB trophozoites assessed as parasite growth inhibition after 48 hrs by ATP bioluminescence-based CellTiter-Glo luminescent cell viability assay; format: functional, organism-based; settings: Giardia duodenalis; method in brief: as §1

Row | SMILES | inhibition of growth at 50 µM (Trichomonas vaginalis) | growth inhibition (GI) (Giardia intestinalis [1]) | growth inhibition (GI) (Entamoeba histolytica) | Activity [2] | Activity [3] | Activity [4] | Activity (Escherichia coli) | inhibition of growth at 50 µM (Giardia intestinalis [1]) | Activity (Aspergillus parasiticus [5]) | Activity (Aspergillus parasiticus [6]) | Activity (Saccharomyces cerevisiae [7]) | Activity (Saccharomyces cerevisiae [8]) | inhibition of growth at 50 µM (Entamoeba histolytica) | IC50 (Naegleria fowleri) | IC50 (Giardia intestinalis [9])
1 | O=C1C(=O)N(CCN2C(=O)C(=O)c3cc(Br)ccc32)c2ccccc21 | 100% | inactive | inactive | Non-Toxic | Non-Toxic | Non-Toxic | Non-Toxic | – | – | – | – | – | – | – | –
2 | O=C1C(=O)N(CCCCN2C(=O)C(=O)c3ccccc32)c2ccccc21 | 61.3% | – | inactive | Non-Toxic | Non-Toxic | Non-Toxic | Non-Toxic | 11.6% | – | – | – | – | – | – | –
3 | O=C1C(=O)N(CCCCN2C(=O)C(=O)c3cc(Cl)ccc32)c2ccccc21 | 100% | inactive | inactive | Non-Toxic | Non-Toxic | Non-Toxic | Non-Toxic | – | 100% | 100% | 25% | 75% | – | – | –
4 | O=C1C(=O)N(CCCCCCCCN2C(=O)C(=O)c3cc(F)ccc32)c2ccccc21 | 100% | inactive | – | Non-Toxic | Non-Toxic | Non-Toxic | Non-Toxic | – | – | – | – | – | 13.8% | – | –
5 | O=C1C(=O)N(CCCCCCN2C(=O)C(=O)c3cc(F)ccc32)c2ccccc21 | 100% | – | inactive | Non-Toxic | Non-Toxic | Non-Toxic | Non-Toxic | 30.9% | – | – | – | – | – | – | –
6 | CCCCCCCCCCCCCCCCOP(=O)([O-])OCC[N+](C)(C)C [MILTEFOSINE] | – | – | – | – | – | – | – | – | – | – | – | – | – | 54.5 µM | –
7 | CCCCCCCCOC(=O)c1cc(O)c(O)c(O)c1 [OCTYL_GALLATE] | – | – | – | – | – | – | – | – | 0% | 0% | 0% | 0% | – | – | –
8 | O=C1C(=O)N(CCCN2C(=O)C(=O)c3cc(Cl)ccc32)c2ccccc21 | 100% | inactive | inactive | Non-Toxic | Non-Toxic | Non-Toxic | Non-Toxic | – | – | – | – | – | – | – | –
9 | C[C@@H]1[C@H](O)[C@@H](C)/C=C/C=C/C=C/C=C/C=C/C=C/C=C/[C@H](O[C@@H]2O[C@H](C)[C@@H](O)[C@H](N)[C@@H]2O)C[C@@H]2O[C@](O)(C[C@@H](O)C[C@@H](O)[C@H](O)CC[C@@H](O)C[C@@H](O)CC(=O)O[C@H]1C)C[C@H](O)[C@H]2C(=O)O [AMPHOTERICIN B] | – | – | – | – | – | – | – | – | – | – | – | – | – | 0.2 µM | –
10 | O=C1C(=O)N(CCCCN2C(=O)C(=O)c3cc(F)ccc32)c2ccccc21 | 100% | – | inactive | Non-Toxic | Non-Toxic | Non-Toxic | Non-Toxic | 1.2% | – | – | – | – | – | – | –
11 | O=C1C(=O)N(CCN2C(=O)C(=O)c3cc(F)ccc32)c2ccccc21 | 45.5% | – | inactive | Non-Toxic | Non-Toxic | Non-Toxic | Non-Toxic | 8.15% | – | – | – | – | – | – | –
12 | O=C1C(=O)N(CCCN2C(=O)C(=O)c3ccccc32)c2ccccc21 | 96.8% | – | inactive | Non-Toxic | Non-Toxic | Non-Toxic | Non-Toxic | 7.84% | – | – | – | – | – | – | –
13 | O=C1C(=O)N(CCCCCCN2C(=O)C(=O)c3cc(Cl)ccc32)c2ccccc21 | 93.9% | – | inactive | Non-Toxic | Non-Toxic | Non-Toxic | Non-Toxic | 94.5% | – | – | – | – | – | – | 31.5 µM
14 | O=C1C(=O)N(CCCCCN2C(=O)C(=O)c3ccccc32)c2ccccc21 | 90.9% | – | – | Non-Toxic | Non-Toxic | Non-Toxic | Non-Toxic | 94.3% | – | – | – | – | 100% | – | 26 µM
15 | O=C1C(=O)N(CCCCCCN2C(=O)C(=O)c3cc(Br)ccc32)c2ccccc21 | 100% | – | inactive | Non-Toxic | Non-Toxic | Non-Toxic | Non-Toxic | 43.2% | – | – | – | – | – | – | –
16 | O=C1C(=O)N(CCN2C(=O)C(=O)c3ccccc32)c2ccccc21 | 96.8% | – | inactive | Non-Toxic | Non-Toxic | Non-Toxic | Non-Toxic | 6.75% | – | – | – | – | – | – | –
17 | O=C1C(=O)N(CCCCCCCCN2C(=O)C(=O)c3ccccc32)c2ccccc21 | 30.3% | – | – | Non-Toxic | Non-Toxic | Non-Toxic | Non-Toxic | 80.7% | – | – | – | – | 100% | – | 38 µM
18 | O=C1C(=O)N(CCCBr)c2ccccc21 | 59.9% | – | – | Non-Toxic | Non-Toxic | Non-Toxic | Non-Toxic | 22.9% | 75 - 100% | 100% | 50% | 75% | 1.32% | – | –
19 | O=C1C(=O)N(CCCCCCN2C(=O)C(=O)c3ccccc32)c2ccccc21 | 45.5% | – | inactive | Non-Toxic | Non-Toxic | Non-Toxic | Non-Toxic | 9.68% | – | – | – | – | – | – | –
20 | O=C1C(=O)N(CCCCCCCCN2C(=O)C(=O)c3cc(Cl)ccc32)c2ccccc21 | 75.8% | – | inactive | Non-Toxic | Non-Toxic | Non-Toxic | Non-Toxic | 8.56% | – | – | – | – | – | – | –
21 | O=C1C(=O)N(CCCCCN2C(=O)C(=O)c3cc(Br)ccc32)c2ccccc21 | 100% | inactive | inactive | Non-Toxic | Non-Toxic | Non-Toxic | Non-Toxic | – | 100% | 100% | 50% | 100% | – | – | –
22 | O=C1C(=O)N(CCCCCCCCN2C(=O)C(=O)c3cc(Br)ccc32)c2ccccc21 | 96.8% | – | inactive | Non-Toxic | Non-Toxic | Non-Toxic | Non-Toxic | 51.1% | – | – | – | – | – | – | –
